Bioassay records deposited in PubChem BioAssay by Sanford-Burnham Center for Chemical Genomics.
DNMT1 block = blocks human DNA methyltransferase DNMT1; P26358; DNMT1 molecular beacon, Hinp1I cleavage, fluorescence; inhibition (reported as % activation of signal), % at 10 µM; actives 0.83% (n = 360,000); in the data active means inhibition above about 50%
STEP block = STEP (human) phosphatase inhibition. inhibition, % at 20 µM. recombinant STEP, OMFP fluorogenic substrate, fluorescence. AID 588621. actives 0.25% (n = 360,000);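 active means inhibition at 20 µM, scaled per plate between control wells, above about 37%, limit read from the data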;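 further: 0% = DMSO with enzyme and substrate and 100% = substrate only without enzyme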
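System: STEP phosphatase, cell-free reaction; Buffer or medium: Bis-Tris pH 6.0 buffer with DTT, detergent; Incubation: 20 min at room temperature, dark; Measured by: fluorescence, 480/540 nm.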
LMPTP block = blocks human LMPTP phosphatase; inhibition, % at 20 µM; recombinant LMPTP-A, OMFP fluorogenic substrate, fluorescence intensity; actives 0.22% (n = 360,000); AID 651560; P24666;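 active means compounds that cut the enzyme signal by at least half of the control window in the single-dose screen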;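 further: plate controls were DMSO wells with enzyme plus substrate for no effect and substrate without enzyme for full effect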
Target sequence (P24666 whole entry, looked up): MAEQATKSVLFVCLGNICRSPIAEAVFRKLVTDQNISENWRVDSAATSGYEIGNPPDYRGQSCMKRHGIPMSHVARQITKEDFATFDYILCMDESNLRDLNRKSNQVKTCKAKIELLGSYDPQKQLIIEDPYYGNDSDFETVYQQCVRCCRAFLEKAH
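Test system: LMPTP-A, protein tyrosine phosphatase of low molecular weight; Input: 0.625 nM enzyme; Incubation: 50 min dark incubation at room temperature; Signal: endpoint fluorescence intensity from OMFP dephosphorylation; Read-out basis: % inhibition versus control wells.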
SUMO1-SIM PPI = modulators of human SUMO1-mediated protein-protein interactions | AID 602429 | inhibition, % at 20 µM | actives 0.33% (n = 360,000) | SUMO1 binding to a labelled peptide, TR-FRET, 1 h; in the data active means inhibition above about 37%
Target sequence (P63165 whole entry, looked up): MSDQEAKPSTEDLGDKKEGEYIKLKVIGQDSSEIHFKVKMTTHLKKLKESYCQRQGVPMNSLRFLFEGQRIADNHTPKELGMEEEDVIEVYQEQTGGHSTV
Scp1 inh = inhibitors of human Scp-1 phosphatase | Recombinant Scp1, phosphopeptide, malachite green phosphate absorbance | inhibition, % at 20 µM | actives 0.88% (n = 340,000) | AID 493091;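 active means inhibition above about 50% at 20 µM, limit read from the data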;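 further: plate controls were DMSO wells with enzyme for no effect and wells lacking enzyme for full effect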
Target sequence (Q9GZU7 76-261 limits assumed): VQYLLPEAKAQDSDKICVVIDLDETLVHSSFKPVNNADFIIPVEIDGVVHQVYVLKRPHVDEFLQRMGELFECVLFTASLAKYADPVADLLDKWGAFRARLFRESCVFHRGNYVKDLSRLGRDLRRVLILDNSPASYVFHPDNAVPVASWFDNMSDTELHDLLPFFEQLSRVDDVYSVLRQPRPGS
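Test system: SCP-1 catalytic domain; Buffer or medium: Acidic Tris acetate buffer with magnesium and detergent; Also added: Phosphorylated 17-residue peptide substrate; Compound: single 20 µM dose, 1% DMSO; Schedule: enzyme reaction 45 min at room temperature, colour 5 min, stabilisation 30 min; Signal: Phosphate-binding colour reagent, absorbance read at 630 nm.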
Scp1 confirm = Scp-1 (human) inhibition, single-dose confirmed. shares compounds with Scp1 inh. recombinant SCP-1 catalytic domain, phosphate release, malachite green absorbance. inhibition, % at 20 µM. actives 61% (n = 2,500). AID 540281;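 further: plate controls were DMSO with enzyme for no effect and buffer wells lacking enzyme for full effect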
Scp-1 MG ctr = counter-screen for Scp-1 inhibitors: colorimetric interference. shares compounds with Scp1 inh. Colorimetric interference counterscreen, malachite green absorbance 630 nm. apparent inhibition (interference), % at 20 µM. 2,500 tested, under 10 active. AID 540313;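 further: compounds added after enzyme reaction finished so only phosphate colour detection is probed; plate controls were DMSO wells with completed Scp-1 reaction for no effect and substrate wells lacking enzyme for full effect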
Scp1 DSF = binds human Scp-1, shifting its melting temperature | actives 25% (n = 1,500) | Recombinant SCP1, Sypro Orange thermal shift Tm | shares compounds with Scp1 inh | thermal shift relative to vanadate control, % at 40 µM;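 active means substances whose mean melting-temperature shift, as a percentage of the reference inhibitor's shift, reaches about 5.3%, limit read from the data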;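 further: 0% = Tm of DMSO wells and 100% = Tm with sodium orthovanadate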
The depositor's hits bear a star; . = no result given; ! = a repeat was not active. Shown are actives, neighbours in structure and some others; about 1.8% of the full set was active somewhere.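 How the source made its calls, unless noted: active means inhibition of at least 30% at 20 µM; inactive means the rest.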

SMILES	DNMT1 block	STEP block	LMPTP block	SUMO1-SIM PPI	Scp1 inh	Scp1 confirm	Scp-1 MG ctr	others
Cc1cc(CSc2ccccc2)ccc1NC(=O)c1cccc([N+](=O)[O-])c1	9	-2	-1	-1	54*	-12	-16
CC1=C(C(=O)Nc2ccccc2C)C(c2ccc(C)o2)n2c(s/c(=C/c3ccccc3)c2=O)=N1 (configuration not stated)	-3	-2	1	-1	-5	.	.
O=C1/C(=C\c2ccc(O)cc2)SC(=S)N1c1cccnc1	-1	34	25	-13	98*	16	-13
O=C(COc1ccc2oc(-c3ccco3)cc(=O)c2c1)N1CCCCC1	15	8	3	-26	60*	44*	-9	Scp1 DSF=1
Cc1ccc(S(=O)(=O)N(C)C[C@@H]2Oc3ccc(NS(=O)(=O)c4ccccc4)cc3CC(=O)N([C@@H](C)CO)C[C@H]2C)cc1	-3	1	0	1	50*	11	9
O=C(NC(=S)Nc1cccc(S(=O)(=O)NC2=NCCC2)c1)c1cc(-c2ccco2)nc2ccccc12	11	5	15	22	-6	.	.
CCOC(=O)C1CCN(C(=O)CCCCn2c(=O)[nH]c3ccccc3c2=O)CC1	2	0	0	-2	68*	-15	-7
Cc1csc2c(=O)sc(NC(=O)c3ccc(F)cc3Cl)nc12	-1	6	3	6	45	.	.
CC1=NN2C(=N)/C(=C\c3cc(C)n(Cc4ccccc4)c3C)C(=O)N=C2S1	2	-1	0	-12	-1	.	.
CCCOc1ccc(-c2nc(SCc3ccccc3)[nH]c(=O)c2C#N)cc1OC	0	2	0	11	-2	.	.
Cc1coc2c(C)c3oc(=O)c(CCC(=O)N[C@@H](C)C(=O)N[C@@H](Cc4ccccc4)C(=O)O)c(C)c3cc12	19	44*	23	-2	104*	64*	-18	Scp1 DSF=-33
COc1ccc(C=C(NC(=O)c2ccccc2)C(=O)O)cc1OC	1	-2	-2	17	2	.	.
CSCCC(NS(=O)(=O)c1ccc2c(c1)oc(=O)n2C)C(=O)NC1CCC(C)CC1 (configuration not stated)	-2	0	-1	8	-22	4	-6
O=C(N/N=C/c1ccc2ccccc2c1)c1ccc(COc2ccc3c(c2)CCC3)o1	17	5	32	-1	102*	71*	-18	Scp1 DSF=-21
CC(=O)c1ccc(-c2ccc(/C=C(/Sc3n[nH]c(C)n3)C(=O)O)o2)cc1	1	-4	2	9	30	.	.
O=[N+]([O-])c1ccc(Cl)c(-c2ccc(/C=N/n3cnnc3)o2)c1	7	10	4	-19	62*	52*	-13	Scp1 DSF=2
Cc1ccc(S(=O)(=O)N(C)c2ccccc2C(=O)N2CCOCC2)cc1	2	-3	0	-1	-4	.	.
COc1ccc(/C=C2\CCn3c2nc2ccccc2c3=O)cc1OC	-5	0	0	-17	-4	.	.
O=C(CSc1nc(C2CC2)nc2c1cnn2-c1ccccc1)Nc1c[nH]c(=O)[nH]c1=O	27	6	9	8	13	.	.
CCOCc1cnc(C)nc1NCC(=O)c1c(C)n(C)c2ccc(OC)cc12	1	-4	0	1	51*	1	-6
CC1(C)CC(N2CCCC2)=CC(=[N+]2CCCC2)C1	-1	-2	-1	2	100*	92*	-11	Scp1 DSF=-20
CCc1cc(C(=O)c2ccc(OC)cc2)c(NC(=O)CC(C)(C)CC(=O)O)s1	2	0	-1	-11	-7	.	.
N#CCC(=O)N/N=C/c1ccc(Sc2nc3ccccc3s2)o1	8	0	1	-15	99*	81*	-11	Scp1 DSF=8.1*
CN(C)CCCNc1c2ccccc2nc2ccccc12	48	2	44	-68	-4	.	.
CN(c1ccccc1)S(=O)(=O)c1cccc(NC(=O)C2=NN(c3ccccc3)C(=O)CC2)c1	-6	0	2	1	-9	.	.
SMILES	DNMT1 block	STEP block	LMPTP block	SUMO1-SIM PPI	Scp1 inh	Scp1 confirm	Scp-1 MG ctr	others
CCOC(=O)C1=C(C)NC(SC)=NC1c1ccc(OC)cc1 (configuration not stated)	4	-1	-2	-1	5	.	.
CCNc1nc(NCC)n2c(SCC(=O)Nc3ccc(F)cc3)nnc2n1	55*	7	0	11	54*	55*	-7	Scp1 DSF=-20
COc1cccc(OCCOc2ccc(/C=C3/SC(=S)NC3=O)cc2)c1	42	8	1	-9	56*	1	-15
Cc1cc(C(=O)Nc2ccccc2C(=O)O)ccc1NC(=O)COc1ccccc1Cl	1	22	11	19	80*	52*	1	Scp1 DSF=6.7*
Cc1ccccc1Cn1cc(NC(=O)c2cc3nc(-c4ccco4)cc(C(F)(F)F)n3n2)cn1	-10	-1	3	2	-8	.	.
COCOCCn1cc(CN2CCS(=O)(=O)N(Cc3ccc(-c4cccc(N(C)C)c4)cc3)C(C(C)C)C2=O)nn1 (configuration not stated)	-10	2	0	1	.	.	.
O=C1NC(=O)C(c2ccccc2)(c2ccccc2)N1	1	-3	-1	5	85*!	-14	-9
O=c1c2c([N+](=O)[O-])cc([N+](=O)[O-])cc2sn1Cc1ccccc1	-1	-2	1	-38	47	.	.
Cc1cc(N2CCN(C)CC2)nc(-c2ccccc2O)n1	0	0	0	5	-11	.	.
Cc1sc2ncnc(SCC(=O)Nc3ncccc3O)c2c1C	29	5	8	20	59*	72*	-2	Scp1 DSF=9.8*
C=CCn1cnc2c(c1=O)c1nc3ccccc3nc1n2/N=C/c1cccc(OC)c1OC	18	27	13	-5	96*	62*	-16	Scp1 DSF=3
CCCCN(C(=O)c1ccc(Cl)c(S(=O)(=O)N2CCOCC2)c1)c1c(N)n(CCC)c(=O)[nH]c1=O	7	-2	-2	1	58*	-3	-11
CC[n+]1c(/C=C/Nc2ccccc2)oc2ccccc21	7	-1	1	-10	99*	-13	-19
CC(=O)c1ccc(-c2ccc(C(=O)N(C)Cc3nc4ccccc4c(=O)[nH]3)o2)cc1	0	0	-1	-22	-8	.	.
